# Hit rate of the full screen: of about 220,000 compounds, about 1,000 (0.45%) were called active.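 The calls were made as follows: active = plate z-score of nuclear minus cytoplasmic receptor signal below a set negative limit, without overly bright fluorescence or cell loss (cut at about -3.5 in these data, passing the limit was not always enough); inactive = the rest, inconclusive results apart.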 Many of the other results were omitted from the sample, so actives are more common in it than they were.
# Test: inhibitors of GR-EGFP nuclear translocation, primary screen, dynein cargo transport inhibitor project, imaging, high-content, 3617.4 mouse cells (AID 1381)
# Settings: stimulated with dexamethasone, 1 µM
# How it was run: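 Buffer or medium: Induction medium lacking tetracycline, stripped serum | Also added: Dexamethasone agonist, 1.0 µM final, for 30 min | Timing: 48 h induction, 1 h compound, 30 min dex at 37 °C | Detection: Formaldehyde fixation, Hoechst nuclear stain, 10x automated fluorescence imaging | Measure: Nuclear versus cytoplasmic GR-EGFP signal, averaged per well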
# [1] = measured here: cell count per field, at 20 µM
# [2] = measured here: cytoplasmic GR-EGFP intensity, at 20 µM, stronger effect = higher value
# [3] = measured here: nuclear GR-EGFP intensity, at 20 µM, stronger effect = lower value
# [4] = measured here: cell count per field, at 50 µM
# [5] = measured here: cytoplasmic GR-EGFP intensity, at 50 µM, stronger effect = higher value
# [6] = measured here: nuclear GR-EGFP intensity, at 50 µM, stronger effect = lower value
Structure (SMILES),"z-score (at 20 µM, stronger effect = lower value)",z-score [1],z-score [2],z-score [3],"z-score (at 50 µM, stronger effect = lower value)",z-score [4],z-score [5],z-score [6]
O=S1(=O)CC/C(=N\Nc2ccc(F)cc2)c2ccsc21,-0.204 (inactive),-0.257,-0.126,-0.15,–,–,–,–
CCN(CC)C(=O)CN(c1cccc([N+](=O)[O-])c1)S(=O)(=O)c1ccccc1,-0.611 (inactive),0.944,-0.266,-0.263,–,–,–,–
O=C1c2ccccc2C(=O)N1Cc1cc(-c2ccccc2Cl)no1,-0.0385 (inactive),-0.0908,-0.215,0.196,–,–,–,–
O=C(CCl)N(Cc1cccc([N+](=O)[O-])c1)c1cccc(Cl)c1,-4.69 (active),-1.23,2.38,-2.48,–,–,–,–
Cc1cccc(NC(=S)N2CCC(c3nc4ccccc4s3)CC2)c1,-0.203 (inactive),0.43,-0.197,-0.339,–,–,–,–
N#CC1=C(N)Oc2c(sc3ccccc23)C1c1ccco1 (stereo not drawn),-0.943 (inactive),0.511,0.878,0.0658,–,–,–,–
CCC1=C/C(=C\c2ccc3c(c2)OCO3)C(=O)S1,-3.72 (active),0.295,0.919,-1.39,–,–,–,–
COc1ccc(Cl)cc1-n1c(C)cc(C(=O)OCC(=O)N2CC(=O)Nc3ccccc32)c1C,-0.945 (inactive),0.925,-0.291,-0.693,–,–,–,–
COc1ccc(/C=N/N=C2/C(=O)Nc3ccccc32)cc1O,0.0879 (inactive),-1.02,0.671,0.854,–,–,–,–
CCN(CC)C(=O)CSC1c2ccccc2C(=O)N1c1ccccc1 (stereo not drawn),2.73 (inactive),-1.62,-0.173,0.99,–,–,–,–
CC1=C/C(=N\S(=O)(=O)c2ccccc2)C(C(C)C)=CC1=O,-0.707 (inactive),-0.217,-0.313,0.209,–,–,–,–
C[C@@H]1C[C@@H]2O[C@H]2/C=C\C=C\C(=O)Cc2c(Cl)c(O)cc(O)c2C(=O)O1,-3.8 (active),0.512,1.82,-1.89,–,–,–,–
O=C(CSc1nnc(-c2cccnc2)n1Cc1ccco1)c1ccc(Cl)cc1,-0.358 (inactive),-0.0648,-0.209,-0.055,–,–,–,–
C=CCn1cc(C(=O)NCc2ccc(Cl)cc2)c(=O)c2cc(S(=O)(=O)N(CC)CC)ccc21,0.479 (inactive),-0.781,-0.191,1.32,–,–,–,–
O=C(/C=C/c1ccccc1)c1ccccc1O,-0.596 (inactive),0.171,-0.18,0.0198,–,–,–,–
O=C(NNC(=O)c1ccccc1[N+](=O)[O-])Nc1ccccc1C(F)(F)F,-1.96 (inactive),0.934,-0.0968,-0.966,–,–,–,–
O=C1c2ccccc2NC(c2ccccn2)N1NS(=O)(=O)c1ccccc1 (stereo not drawn),-1.12 (inactive),1.24,-0.348,-0.844,–,–,–,–
Cc1ccc2nc(Nc3ncc4c(n3)CC(C)(C)CC4=O)nc(C)c2c1,0.135 (inactive),0.445,-0.285,-0.00084,–,–,–,–
CCOc1cc(N2CCOCC2)c(OCC)cc1NC(=O)C1=NN(c2cccc(C)c2)C(=O)CC1,0.424 (inactive),0.873,-0.249,-0.0907,–,–,–,–
CCOC(=O)c1cnc2[nH]c3ccccc3n2c1=O,-0.506 (inactive),-0.246,0.0235,-0.197,–,–,–,–
O=C(NCc1ccc(F)cc1)C(c1ccccc1)N(C(=O)c1csnn1)C1CC1 (stereo not drawn),2.29 (inactive),-1.97,-0.277,0.843,–,–,–,–
Cc1ccc(O)c(CCc2ccccc2)n1,0.491 (inactive),-0.946,-0.202,0.586,–,–,–,–
COc1ccc(C(C#N)N2N=C(C)CC2(C)C)cc1 (stereo not drawn),-0.0116 (inactive),-0.511,-0.208,-0.808,–,–,–,–

Structure (SMILES),"z-score (at 20 µM, stronger effect = lower value)",z-score [1],z-score [2],z-score [3],"z-score (at 50 µM, stronger effect = lower value)",z-score [4],z-score [5],z-score [6]
CC1=C/C(=N\OS(=O)(=O)c2ccccc2)C=CC1=O,–,–,–,–,-4.5 (active),-1.11,1.28,-2.71
COc1ccc(Cl)cc1CSc1ncn[nH]1,1 (inactive),-0.49,-0.24,0.812,–,–,–,–
Cc1cc(C(=O)NCCc2ccc(Cl)cc2)n(-c2ccccc2)n1,-5.24 (active),-1.31,0.343,-3.12,–,–,–,–
COC(=O)c1ccc(Sc2ccc(F)cc2)c(N)c1,0.257 (inactive),0.499,-0.377,0.132,–,–,–,–
CSC1=N/C(=C\c2ccc3c(c2)OCO3)C(=O)S1,–,–,–,–,-0.0628 (inactive),-0.123,-0.227,-0.89
O=C1C=CC(=O)N1c1ccc(N2CCCCC2)cc1,-4.11 (active),-2.21,2.18,-1.81,–,–,–,–
O=C(CSc1ccccc1F)NC1CCS(=O)(=O)C1 (stereo not drawn),-0.432 (inactive),0.683,-0.305,0.2,–,–,–,–
COc1ccc(C(CCN(Cc2ccc(OC)c(OC)c2)C(=O)CCl)c2ccccc2)cc1 (stereo not drawn),-5.18 (active),-0.271,0.893,-2.94,–,–,–,–
CCOC(=O)c1cc2c(ccn2C)n1CC(=O)N1CCC(C)CC1,–,–,–,–,-0.704 (inactive),0.841,-0.262,-1.05
Cc1cc(-c2n[nH]c(=S)n2/N=C/C(Br)=C/c2ccccc2)n[nH]1,-4.43 (active),-1.17,0.939,-2.57,–,–,–,–
Cc1ccc(NC(=O)c2cc(-c3ccc(C)o3)nc3ccccc23)nc1,–,–,–,–,-3.31 (inactive),-0.441,0.617,-1.89
CCNC(=S)Nc1ccc(OC(F)(F)F)cc1,-0.827 (inactive),0.129,-0.313,0.232,–,–,–,–
COc1ccc(NC(=O)CN(Cc2ccccc2)S(C)(=O)=O)cc1OC,0.347 (inactive),-0.496,0.00823,0.254,–,–,–,–
O=S1(=O)CCC(NC(=S)SCc2ccccc2Br)C1 (stereo not drawn),-3.97 (active),-0.868,1.57,-1.78,–,–,–,–
COc1ccc(-n2cnc3cc(C(=O)NC4CCCC4)ccc32)cc1,0.728 (inactive),-0.477,-0.235,0.5,–,–,–,–
Nc1nnn(CC(=O)N/N=C/c2ccc(O)cc2)n1,-0.272 (inactive),0.973,-0.243,0.283,–,–,–,–
COc1cc(OC)nc(S(C)(=O)=O)n1,0.268 (inactive),-0.196,-0.228,-0.13,–,–,–,–
Cn1c2ccccc2c(=O)c2c(=O)n(Cc3ccco3)c(COc3ccccc3)nc21,0.301 (inactive),-0.271,-0.198,0.291,–,–,–,–
O=C(Nc1ccccc1Cl)/C(Cl)=C(\Cl)S(=O)c1ccccc1 (stereo not drawn),-7.75 (active),0.218,2.93,-2.78,–,–,–,–
C/C(=N\NC(=O)CSc1nc2ccccc2c(=O)n1-c1ccccc1C)c1cccs1,0.968 (inactive),-0.667,-0.231,0.554,–,–,–,–
CN(CCc1ccccn1)C(=O)CCC1CCCN(Cc2ccccc2OC(F)F)C1 (stereo not drawn),-0.0542 (inactive),0.0326,-0.306,0.247,–,–,–,–
N#Cc1cccc(NC(=O)COC(=O)c2ccccc2C(=O)c2ccc(Cl)c([N+](=O)[O-])c2)c1,-0.407 (inactive),0.615,-0.326,-0.496,–,–,–,–
O=C(CCl)Nc1ccc(Sc2ccc(NC(=O)CCl)cc2)cc1,-2.59 (inactive),0.102,0.25,-1.01,–,–,–,–

Structure (SMILES),"z-score (at 20 µM, stronger effect = lower value)",z-score [1],z-score [2],z-score [3],"z-score (at 50 µM, stronger effect = lower value)",z-score [4],z-score [5],z-score [6]
Cc1cccc(-n2cc(CN3CCN(C(=O)c4ncn[nH]4)CC3)c(-c3cccc(F)c3)n2)c1,0.856 (inactive),-0.858,-0.164,0.386,–,–,–,–
O=Cc1cn(Cc2ccccc2)nc1-c1cccnc1,-0.988 (inactive),0.721,-0.215,-0.566,–,–,–,–
C=CCOC(=O)C1=C(C)OC(N)=C(C#N)C1c1ccc(F)cc1 (stereo not drawn),-1.1 (inactive),0.643,-0.165,-0.354,–,–,–,–
CC1C/C(=N/NC(=O)c2cccs2)CC(C)(C)C1 (stereo not drawn),-1.02 (inactive),0.142,-0.107,-0.387,–,–,–,–
COc1cc(/C=N\NC(=O)CNC(=O)c2cccc([N+](=O)[O-])c2)ccc1O,2.51 (inactive),-1.15,0.0365,1.56,–,–,–,–
O=C(Nc1ccccc1Cl)c1ccc2nsnc2c1,-0.891 (inactive),0.488,-0.235,-0.5,–,–,–,–
CC(C)CNc1ncnc2c1cnn2Cc1ccc(Cl)cc1,-0.416 (inactive),0.999,-0.294,-0.416,–,–,–,–
O=C1c2cccc3cc(Br)cc(c23)C(=O)N1Nc1ccccc1,0.228 (inactive),0.252,-0.199,0.671,–,–,–,–
CCOC(=O)C(=CNc1cccc(C)n1)C(=O)OCC,0.995 (inactive),0.752,-0.214,0.879,–,–,–,–
CCCC1NC(=S)NC(C)=C1C(C)=O (stereo not drawn),0.661 (inactive),0.486,-0.194,0.234,–,–,–,–
Cc1ccc(Cn2c(NC(=O)c3ccco3)nc3ccccc32)cc1,0.337 (inactive),-0.00289,-0.18,0.336,–,–,–,–
CCc1cccc(NC(=O)CCC(=O)O)c1,0.674 (inactive),-0.0336,-0.309,-0.143,–,–,–,–
CC(=O)c1cc(C#N)c(SCC(=O)Nc2nccs2)nc1C,0.633 (inactive),-0.767,-0.205,1,–,–,–,–
COCC1CCCN(Cc2nc(-c3ccc4c(c3)OCO4)no2)C1 (stereo not drawn),0.118 (inactive),0.19,-0.27,0.224,–,–,–,–
C/C(=N\NC(=O)c1nc(C)cc(C)n1)c1ccccc1,1.7 (inactive),-1.78,0.199,1.06,–,–,–,–
O=C(/C=C/c1cnc2ccccc2n1)NC1CCCCCC1,0.072 (inactive),-0.372,-0.262,-0.0867,–,–,–,–
O=c1[nH]c2ccccc2n2c(-c3ccccc3)nnc12,–,–,–,–,-4.53 (active),0.378,0.89,-2.64
COc1cc(CO)c(C2(CO)CCCC2)cc1OC,0.000321 (inactive),-0.54,-0.145,0.499,–,–,–,–
Cc1cc(C)c(C#N)c(SCc2[nH]nc3c2C(c2ccccc2)C(C#N)=C(N)O3)n1 (stereo not drawn),-0.933 (inactive),1.23,-0.0183,-0.255,–,–,–,–
Nc1ccccc1Sc1ccc(C(F)(F)F)cc1[N+](=O)[O-],-0.595 (inactive),0.488,-0.213,-0.319,–,–,–,–
CN1CCN(C(=O)/C(=C\c2cccs2)NC(=O)c2cccs2)CC1,-0.757 (inactive),1.17,-0.214,-0.212,–,–,–,–

# From PubChem BioAssay AID1381 (University of Pittsburgh Molecular Library Screening Center, 2008)
